Source: PubChem
KCNK3 inh: human KCNK3 channel inhibition, primary screen; O14649; CHO-KCNK3 thallium flux, FluxOR fluorescence; stronger effect = lower value; B-score at 10 µM; AID 602410; hit rate 0.84% among 340,000;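 active = B-score under library mean minus 4 SD, starting fluorescence ratio at most library mean plus 5 SD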;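 note: more negative B-score means stronger inhibition of thallium flux through KCNK3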
Target sequence (O14649 whole entry, looked up): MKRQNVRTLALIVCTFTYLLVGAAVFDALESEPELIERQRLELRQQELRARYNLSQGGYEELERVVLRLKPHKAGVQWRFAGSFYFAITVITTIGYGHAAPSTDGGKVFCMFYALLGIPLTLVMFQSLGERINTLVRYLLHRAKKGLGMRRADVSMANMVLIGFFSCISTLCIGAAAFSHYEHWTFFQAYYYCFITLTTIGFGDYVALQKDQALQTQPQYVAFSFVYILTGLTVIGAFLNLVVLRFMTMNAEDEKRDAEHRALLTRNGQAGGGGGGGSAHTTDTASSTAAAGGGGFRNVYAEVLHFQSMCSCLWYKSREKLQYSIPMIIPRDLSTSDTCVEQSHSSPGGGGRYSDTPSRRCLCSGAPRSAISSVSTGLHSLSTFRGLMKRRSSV
KCNQ1 inh: blocks the human KCNQ1 potassium channel; CHO-K1 KCNQ1, FluxOR thallium flux fluorescence; stronger effect = higher value; AID 2642; hit rate 1.3% among 310,000; B-score at 10 µM; P51787;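 active = compounds whose thallium flux B-score, printed positive for inhibition, exceeds three library SD while starting fluorescence stays within three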;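 note: channel opened by potassium depolarization with thallium stimulus after 20 min compound exposure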
KCNK9 inh: human KCNK9 channel inhibition; Q9NPC2; HEK293 KCNK9, FluxOR thallium flux fluorescence; stronger effect = lower value; B-score at 10 µM; hit rate 1.2% among 310,000; AID 488922;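 active = ratio B-score over 3 SD below the library mean, with starting fluorescence within 5 SD of its mean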;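 note: negative B-score means less thallium flux so channel inhibition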
KCNQ1 pot: human KCNQ1 channel potentiation or activation; P51787; hit rate 0.35% among 310,000; CHO-K1 KCNQ1, thallium flux FluxOR fluorescence; stronger effect = higher value; B-score at 10 µM;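 active = fluorescence ratio B-score, a plate-corrected score, at least three library SD, with initial intensity B-score within 5 SD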
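Assay system: CHO-K1 cells stably expressing KCNQ1. Medium: assay buffer for compound exposure, DMSO matched across wells. Timing: 37 °C overnight plating, 90-min dark dye load, 20-min compound pretreatment. Signal: kinetic FluxOR fluorescence, 10 s baseline plus 110 s post-stimulus.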
Cl transport mod: modulates chloride dependent transport by human KCC2 | Q9H2X9 | hit rate 2.2% among 190,000 | B-score of Tl+ flux slope (higher = more flux/activation; lower = inhibition) at 10 µM | KCC2 cells, thallium flux FluoZin-2 fluorescence;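 active = thallium flux slope and its plate-corrected score both differing from the plate sample mean at a set confidence after two filtering rounds, in either direction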;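 note: slope of fluorescence scaled to starting intensity during 10 to 20 s after thallium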
hERG rescue: hERG (human) protection from proarrhythmic block. Q12809. CHO-hERG, FluxOR thallium flux, dofetilide IC70 present. activation (rescue from dofetilide block), less the hit threshold, % at 10 µM. hit rate 0.51% among 310,000;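 active = activation above the mean of controls blocked by dofetilide plus 5 SD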;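 note: thallium influx through hERG after potassium depolarization seen as dye fluorescence rise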
KCNK9 block conf: confirmation of human KCNK9 potassium channel inhibitors; hit rate 43% among 4,900; inhibition, % at 10 µM; shares compounds with KCNK9 inh; HEK293 KCNK9 cells, FluxOR thallium flux fluorescence; AID 492992;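 active = thallium signal inhibited by more than 5 SD of the compound-free buffer control wells, on both duplicate plates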;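 note: 0% = assay buffer control wells without compound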
Kir21 sel: tests whether KCNK9 modulators also affect mouse Kir2.1; shares compounds with KCNK9 inh; Kir2.1 cells, FluxOR thallium flux fluorescence; inhibition, % at 10 µM; hit rate 4% among 4,900;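 active = thallium signal drop more than 5 SD beyond the mean of the no-compound control wells, seen in both duplicate plates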;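 note: signal is fluorescence rise after thallium addition divided by baseline fluorescence; plate controls were assay buffer only for no effect and full block by chlorpromazine control for full effect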
KCNK9 uninduced: second check of KCNK9 modulator effects in non-induced HEK293 cells; shares compounds with KCNK9 inh; FluxOR thallium flux; inhibition, % at 10 µM; hit rate 40% among 4,900;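 active = thallium signal drop beyond 5 SD of the untreated control mean, on both duplicate plates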;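 note: plate controls were buffer only IC0 wells for no effect and SID17386958 at its maximal inhibitory level for full effect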
An asterisk follows results filed as active; i = inactive; · = no result shown. A selection: hits, their analogues and other compounds. The true share with any hit is near 4.1%.

SMILES	KCNK3 inh	KCNQ1 inh	KCNK9 inh	KCNQ1 pot	Cl transport mod	hERG rescue	KCNK9 block conf	Kir21 sel	KCNK9 uninduced
O=C(NCCCCc1ccccc1)C1CC(c2cccc([N+](=O)[O-])c2)=NO1 (stereo not drawn)	i	i	i	i	-3.3	-13	·	·	·
O=C(c1cc(COc2ccc(F)cc2F)on1)N1CCSCC1	i	i	i	i	-1.7	-14	·	·	·
Cc1cccc(C(=O)NC(=S)NC(C)c2ccccc2)c1 (stereo not drawn)	i	i	i	i	·	-9	i	i	i
Cc1[nH]c2ccccc2c1Cc1nnc(SCC(N)=O)o1	i	i	i	i	0.53	-3	·	·	·
O=S(=O)(Nc1nc2ccccc2nc1N1CCc2ccccc2C1)c1ccc(Br)cc1	i	·	·	·	-0.19	·	·	·	·
COc1ccccc1/C=C/C(=O)OCC(=O)NCc1ccc2c(c1)OCO2	i	·	·	·	·	·	·	·	·
Cn1nc(-c2ccccc2F)c2cc(C(=O)Nc3ccc4c(c3)OCCO4)sc21	i	i	-12*	i	·	-13	49%*	i	i
Cc1ccc(C(=O)NC(=S)NNC(=O)c2cccc([N+](=O)[O-])c2)cc1	i	i	i	i	·	-5	·	·	·
CC(C)c1ccc(-n2c(-c3ccccc3)c[n+]3c2CCc2ccccc2-3)cc1	i	i	-16*	i	-0.93	-49	72%*	75%*	32%*
O=C(OCC1CC(c2ccccn2)=NO1)c1ccc(Br)cc1 (stereo not drawn)	i	i	i	i	-0.032	-5	·	·	·
COC(=O)CN1C(=O)[C@H]2[C@@H](c3ccc(C)o3)N3C(=O)CN(Cc4ccccc4)C(=O)[C@@]3(C)[C@H]2C1=O	i	i	i	i	·	-2	·	·	·
Cc1cc(C(=O)c2cccs2)c(N)s1	i	i	i	i	-0.23	-4	·	·	·
COc1ccc(-c2nnc(SCc3cc(C)cc(C)c3)o2)cc1	i	i	i	i	-0.84	-10	i	i	i
CSc1ccc(Cl)c(C(=O)NCCOc2ccccc2)c1	i	i	i	i	-2	-8	·	·	·
O=C(CSc1ccc(-c2ccc(Cl)cc2)nn1)N1CCCc2ccccc21	i	i	i	i	-0.46	-15	i	i	i
Clc1ccccc1OCc1nnc(-c2ccccc2Br)o1	i	i	i	i	-2.8	1	·	·	·
C=CCn1c(=O)c2c(C)c(C)sc2n2c(Nc3ccc(OC)cc3)nnc12	i	i	i	i	-2	-8	·	·	·
Cc1cccc(NC(=O)Cn2c(=O)oc3cc(S(=O)(=O)N4CCCC4)ccc32)n1	i	i	i	i	·	-4	·	·	·
N/C(=N\OC(=O)c1cccc2ccccc12)c1ccc(Br)cc1	i	i	-8.3*	i	0	-4	35%*	i	28%*
Cc1cc(Cl)ccc1OC(C)C(=O)N1CCCN(C(=O)C(C)Oc2ccc(Cl)cc2C)CC1 (stereo not drawn)	i	i	-15*	i	-1.6	-6	58%*	i	30%*
COc1cc(OC)c(-c2sc(Nc3ccccc3)n[n+]2-c2ccc(F)cc2)cc1OC	i	i	i	i	·	-2	·	·	·
CN(C)c1ccc(CN(C(=O)c2cc3ccccc3oc2=O)C2CCS(=O)(=O)C2)cc1 (stereo not drawn)	i	i	i	i	·	-12	·	·	·
Cc1cccc(CNC(=O)CCn2ccc3cc(S(=O)(=O)N4CCCC4)ccc32)c1	i	i	i	i	·	-8	·	·	·
Cc1ccc(C(=O)N2N=C(c3ccccc3)CC2(O)C(F)(F)F)o1 (stereo not drawn)	i	i	-11*	i	1.6	-13	55%*	i	32%*
COc1ccc(NC(=O)COc2ccccc2F)cc1S(=O)(=O)N1CCCCC1	i	i	-9.6*	i	·	-14	i	i	i
SMILES	KCNK3 inh	KCNQ1 inh	KCNK9 inh	KCNQ1 pot	Cl transport mod	hERG rescue	KCNK9 block conf	Kir21 sel	KCNK9 uninduced
CCN(CC)C(=O)Cn1cc(S(=O)(=O)CC(=O)NCCc2ccccc2)c2ccccc21	i	i	i	i	·	-8	·	·	·
CCN1CCCC1CN(Cc1cc2ccc(C)cc2[nH]c1=O)C(=S)Nc1ccccc1C(=O)OC (stereo not drawn)	i	i	i	i	1.5	-16	·	·	·
Cc1sc2nc(CSc3nnc(Cc4cccs4)n3C3CCCCC3)[nH]c(=O)c2c1C	i	i	i	i	·	-8	·	·	·
CC(C)Cn1c(N)c(C(=O)COC(=O)c2cc(-c3ccco3)nc3ccccc23)c(=O)n(C)c1=O	i	i	i	i	0.16	-12	·	·	·
CC(=O)Nc1cccc2ncccc12	i	i	i	i	0.84	-11	·	·	·
CCC(C)Nc1nc(OCC(F)(F)F)nc(OCC(F)(F)F)n1 (stereo not drawn)	i	i	i	i	-1.6	-7	·	·	·
CCNc1ccc(Br)cc(C(=O)/C=C/c2ccc(Cl)cc2)c1=O	i	i	i	i	-0.72	-6	·	·	·
Nc1nonc1-c1nc2ccccc2n1CC(=O)N/N=C/c1ccc(-c2ccccc2C(=O)O)o1	i	i	i	i	0.75	-5	·	·	·
CCCOc1cccc(NC(=O)c2c(-c3ccccc3)noc2C)c1	i	i	i	i	0.0078	-7	·	·	·
CCN1C(=O)c2cccc3c(Cl)ccc(c23)C1=O	i	i	i	i	-2.1	-5	·	·	·
COc1ccc(OC)c(C(=O)CN2CCN(S(=O)(=O)c3ccc(Br)cc3)CC2)c1	i	i	i	i	0.37	-9	i	i	i
O=C1CCCN1c1ccc(S(=O)(=O)Nc2cccnc2)cc1	i	i	i	i	-0.019	-3	·	·	·
O=C(N/N=C/C1CC=CCC1)c1ccc(O)cc1O (stereo not drawn)	i	i	i	i	0.19	-5	·	·	·
O=C(Nc1ccccc1)OCCOc1ccccc1	i	i	i	i	-0.29	-11	·	·	·
COc1ccc(C)cc1N(C(=O)c1ccccc1)c1nc2ccccc2s1	i	i	-10*	i	-0.16	-4	42%*	i	32%*
